In paper PMC7613447 (Bioorganic & medicinal chemistry, 2022):
Where a SMILES comes first, the peptide text is derived from it. [ ]: non-standard residue; d: D form. 1Nal = N[C@@H](Cc1cccc2ccccc12)C(=O)O; 2Nal = N[C@@H](Cc1ccc2ccccc2c1)C(=O)O

Assays:
[1] = biological target: PP1 and Inhibitor 2 (Homo sapiens, UniProt P62136); assay: Disruption of the interaction between PP1 and Inhibitor 2; assay type: biochemical; details: for EC50 of the disruption of the interaction between PP1 and Inhibitor 2: starting at 50% inhibition of PP1 with I2, DiFMUP as substrate; for activity in disrupting PP1:I2 (in words): in vitro, Table 1 conditions; for PP1 activity reached (efficacy): maximum of dose-response, around 50% starting inhibition (Supp. Fig. 2E, F)
Chain of PP1 and Inhibitor 2 (P62136 whole entry): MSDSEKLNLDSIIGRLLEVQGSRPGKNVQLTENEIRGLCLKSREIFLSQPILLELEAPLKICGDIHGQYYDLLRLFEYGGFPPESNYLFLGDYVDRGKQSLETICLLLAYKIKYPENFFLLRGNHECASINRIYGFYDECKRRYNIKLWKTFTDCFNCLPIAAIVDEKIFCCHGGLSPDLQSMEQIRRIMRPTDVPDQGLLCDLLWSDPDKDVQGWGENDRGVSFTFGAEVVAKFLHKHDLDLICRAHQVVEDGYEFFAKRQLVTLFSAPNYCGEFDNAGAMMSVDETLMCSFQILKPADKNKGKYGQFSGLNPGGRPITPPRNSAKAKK

[2] = tested on: HeLa cells; assay: Calcium release assay, Fluo-4 imaging in intact HeLa cells; assay type: cell-based; details: Fluo-4, Ca^2+-containing imaging buffer
How it was run: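 HeLa Kyoto cells were grown in low-glucose DMEM with 10% FBS, penicillin/streptomycin and L-glutamine at 37 °C, 5% CO₂, then seeded in chamber slides the day before imaging (~80% confluent). Cells were loaded with 0.5 μM Fluo-4 in HEPES pH 7.4 imaging buffer containing 1.2 mM CaCl₂ for 30 min at rt, then washed. Confocal imaging used ex 488/em 516 nm: 2 min baseline, then 30 min after compound addition. Buffer and a PP1-disrupting peptide served as controls. Responding cells were counted.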

[3] = biological target: PP1 (Homo sapiens, UniProt P62136); assay: ALPHA assay, competition with Biotin-PDP2 for the RVxF binding site of His-PP1
Chain of PP1 (P62136 whole entry): as above
How it was run: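 Competition binding with 200 nM His-PP1 and 67 nM biotin-PDP2 in 50 mM Tris-Cl pH 7.5, 150 mM NaCl, 0.05% Tween 20, 1 mM MnCl₂, 0.1% BSA. Serial dilutions of test compound were added for 60 min at rt. Streptavidin-donor and anti-His-acceptor beads (5 μg/ml final) were then added for 90 min at rt in the dark. Excitation was 680 nm, emission 570 nm. The non-specific control used 22 nM GST(His-biotin).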

[4] = tested on: PP1 by I2; details: starting inhibition of PP1 by I2 of 50%; cited from earlier work

CC[C@H](C)[C@H](NC(=O)[C@@H](N)CCCNC(=N)N)C(=O)N[C@H](C(=O)N[C@@H](Cc1ccccc1)C(=O)O)[C@@H](C)O [Compound 3, RITF] (H-RITF-OH)
EC50 of the disruption of the interaction between PP1 and Inhibitor 2 [1]: Slightly active at 500 μM

CC(C)[C@H](NC(=O)[C@@H](N)CCCNC(=N)N)C(=O)NCC(=O)N[C@@H](Cc1ccccc1)C(=O)O [Compound 6, RVGF] (H-RVGF-OH)
EC50 of the disruption of the interaction between PP1 and Inhibitor 2 [1]: Slightly active at 500 μM

CC(C)[C@H](NC(=O)[C@@H](NC(=O)[C@@H](N)Cc1ccccc1)[C@@H](C)O)C(=O)N[C@@H](CCCNC(=N)N)C(=O)O [Compound 25, FTVR] (H-FTVR-OH)
activity in disrupting PP1:I2 (in words) [1]: inactive

CC(C)[C@H](NC(=O)[C@@H](NC(=O)[C@@H](N)CCCNC(=N)N)C(C)C)C(=O)N[C@@H](Cc1ccccc1)C(=O)O [Compound 7, RVVF] (H-RVVF-OH)
EC50 of the disruption of the interaction between PP1 and Inhibitor 2 [1]: Slightly active at 500 μM

CC(C)[C@H](NC(=O)[C@@H](N)CCCNC(=N)N)C(=O)N[C@@H](CCC(=O)O)C(=O)N[C@@H](Cc1ccccc1)C(=O)O [Compound 13, RVEF] (H-RVEF-OH)
EC50 of the disruption of the interaction between PP1 and Inhibitor 2 [1]: Slightly active at 500 μM

CC(C)C[C@H](NC(=O)[C@@H](N)CCCNC(=N)N)C(=O)N[C@H](C(=O)N[C@@H](Cc1ccccc1)C(=O)O)[C@@H](C)O [Compound 4, RLTF] (H-RLTF-OH)
EC50 of the disruption of the interaction between PP1 and Inhibitor 2 [1]: Slightly active at 500 μM

Ac-KRVHF-NH2 [Compound 34, Ac-KRVHF-NH2]
calcium spiking in living HeLa cells (in words) [2]: inactive

CC(C)[C@H](NC(=O)[C@@H](N)CCCNC(=N)N)C(=O)N[C@H](C(=O)N[C@@H](Cc1ccccc1)C(=O)O)[C@@H](C)O [Compound 1, RVTF] (H-RVTF-OH)
IC50 [3]: 124 µM

CC(C)[C@@H](NC(=O)[C@@H](Cc1c[nH]cn1)NC(=O)[C@H](N)Cc1ccccc1)C(=O)N[C@H](CCCNC(=N)N)C(=O)O [Compound 27, dFdHdVdR]
EC50 of the disruption of the interaction between PP1 and Inhibitor 2 [1]: Slightly active at 500 μM

CC(=O)N[C@@H](CCCNC(=N)N)C(=O)N[C@H](C(=O)N[C@H](C(=O)N[C@@H](Cc1ccccc1)C(=O)O)[C@@H](C)O)C(C)C [Compound 28, Ac-RVTF] (Ac-RVTF-OH)
activity in disrupting PP1:I2 (in words) [1]: inactive

CC(C)[C@H](NC(=O)[C@H](CCCNC(=N)N)NC(=O)[C@@H](N)CCCCN)C(=O)N[C@@H](Cc1c[nH]cn1)C(=O)N[C@@H](Cc1ccc2ccccc2c1)C(N)=O [Compound 49, KRVH-(2-NaI)-NH2] (H-KRVH[2Nal]-NH2)
PP1 activity reached (efficacy) [1]: around 80%

CC(C)[C@H](NC(=O)[C@H](CCCNC(=N)N)NC(=O)[C@@H](N)CCCCN)C(=O)N[C@@H](Cc1c[nH]cn1)C(=O)N[C@@H](Cc1cccc2ccccc12)C(N)=O [Compound 48, KRVH-(1-NaI)-NH2] (H-KRVH[1Nal]-NH2)
PP1 activity reached (efficacy) [1]: around 80%

RKIQFT
EC50 [4]: 54 µM
